Experimental findings from ChEMBL document CHEMBL1153527, “Discovery of a novel series of quinolone and naphthyridine derivatives as potential topoisomerase I inhibitors by scaffold modification” (J Med Chem, 2009) are described below.

One assay concerns SK-OV-3. The experiment in a line: Induction of apoptosis in human SKOV3 cells assessed as morphological changes at 5 ug/mL after 24 hrs by immunostaining. It is filed as functional, cell-based. An outline of the steps: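 SKOV3 and HT-29 cells were treated with 0.25 or 5 μg/mL for 24 h. Cell morphology was assessed by microscopy after fixation in 4% formaldehyde and Hoechst 33342 staining (10 μg/mL), against an untreated control.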

Assay [1] deals with T1, DNA topoisomerase 1 (Homo sapiens) (UniProt P11387).
T1 sequence (whole entry): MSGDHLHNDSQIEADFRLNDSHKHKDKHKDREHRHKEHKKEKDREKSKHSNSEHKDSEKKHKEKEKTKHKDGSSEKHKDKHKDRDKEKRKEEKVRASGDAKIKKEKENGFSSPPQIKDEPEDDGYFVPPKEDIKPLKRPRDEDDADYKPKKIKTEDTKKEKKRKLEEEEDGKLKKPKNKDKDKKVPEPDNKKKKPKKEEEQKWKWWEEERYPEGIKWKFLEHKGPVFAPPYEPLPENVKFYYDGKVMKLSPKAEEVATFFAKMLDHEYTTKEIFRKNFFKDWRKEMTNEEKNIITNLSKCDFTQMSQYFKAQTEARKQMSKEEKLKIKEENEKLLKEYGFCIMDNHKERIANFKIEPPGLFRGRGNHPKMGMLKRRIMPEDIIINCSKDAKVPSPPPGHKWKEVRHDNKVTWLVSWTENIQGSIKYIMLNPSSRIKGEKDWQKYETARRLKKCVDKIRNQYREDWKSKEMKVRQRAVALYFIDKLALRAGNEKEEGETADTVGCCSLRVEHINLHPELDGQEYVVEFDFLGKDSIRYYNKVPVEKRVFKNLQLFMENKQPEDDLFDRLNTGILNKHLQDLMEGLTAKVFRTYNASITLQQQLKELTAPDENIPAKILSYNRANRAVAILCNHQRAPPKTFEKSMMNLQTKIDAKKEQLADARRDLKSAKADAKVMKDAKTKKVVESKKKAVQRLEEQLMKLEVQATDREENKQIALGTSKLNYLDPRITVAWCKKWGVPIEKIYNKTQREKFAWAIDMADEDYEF
The experiment in a line: Induction of human topoisomerase 1-mediated chromosomal DNA strand breaks in HT-29 cells at 10 uM after 1 hr by comet assay. The format is cell-based. An outline of the steps:
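HT-29 cells were seeded at 1 × 10^4 per well and attached overnight, then treated for 1 h. Untreated cells served as negative control. Cells in low-melting agarose on precoated slides were lysed at pH 10.5 for 30 min at 4 °C and unwound in 300 mM NaOH/1 mM EDTA (pH >13) for 30 min at 4 °C. Electrophoresis ran 10 min at 16 V, with SYBR Gold staining. Read-out was mean % tail DNA from ≥50 nuclei, duplicates in three independent experiments.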

Assay [2] concerns the target T1, DNA topoisomerase 1 (Homo sapiens). The experiment in a line: Inhibition of DNA topoisomerase 1-mediated supercoiled Escherichia coli pBR322 DNA relaxation upto 25 uM after 30 mins.

The source made the active and inactive calls. The rule behind the calls is not given here.

With `CCn1cc(-c2nc3ccc([N+](=O)[O-])cc3o2)c(=O)c2cc(F)c(N3CCNC(C)C3)c(F)c21` (stereo not drawn), the outcome in the assay with SK-OV-3 was Active. This compound also showed an Activity in assay [1] of 48%. Further, in assay [2], the inhibition result was “inactive”.
